Data published in ChEMBL document CHEMBL3774321, “Systematic diversification of benzylidene heterocycles yields novel inhibitor scaffolds selective for Dyrk1A, Clk1 and CK2” (Eur J Med Chem, 2016).
Blank lines part the entries; values can stand above or below the compound they belong to. Calls of active or inactive are those of the source. The calls are words filed in the database; no cut-off is given here.

Tests used:
[1] = molecular target: Serine/threonine-protein kinase 17A (Homo sapiens) (UniProt Q9UEE5); assay: Inhibition of STK17A (unknown origin) at 5 uM relative to control
[2] = molecular target: T1, Myosin light chain kinase 2, skeletal/cardiac muscle (Homo sapiens, UniProt Q9H1R3); assay: Inhibition of full length recombinant human N-terminal GST-tagged MLCK expressed in baculovirus expression system at 5 uM by lantha screen kinase binding assay relative to control
Method in brief: (§1)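 Binding-displacement format: the compound competes with an Alexa Fluor-conjugated tracer for binding to the kinase ATP site, rather than a peptide phosphorylation read-out.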

[3] = molecular target: T1, Myosin light chain kinase 2, skeletal/cardiac muscle; assay: Inhibition of full length recombinant human N-terminal GST-tagged skeletal MYLK2 expressed in baculovirus expression system at 5 uM by lantha screen kinase binding assay relative to control; method in brief: as §1
[4] = molecular target: Mitogen-activated protein kinase kinase kinase 9 (Homo sapiens) (UniProt P80192); assay: Inhibition of recombinant human GST-tagged MAP3K9 expressed in baculovirus expression system at 5 uM by lantha screen kinase binding assay relative to control; method in brief: as §1
[5] = molecular target: Serine/threonine-protein kinase 26 (Homo sapiens) (UniProt Q9P289); assay: Inhibition of full length recombinant human GST-tagged MST4 expressed in baculovirus expression system at 5 uM by lantha screen kinase binding assay relative to control
[6] = molecular target: cAMP-dependent protein kinase catalytic subunit alpha (Homo sapiens) (UniProt P17612); assay: Inhibition of recombinant human His-tagged PRKACA expressed in Escherichia coli at 5 uM by lantha screen kinase binding assay relative to control; method in brief: as §1
[7] = molecular target: BDNF/NT-3 growth factors receptor (Homo sapiens) (UniProt Q16620); assay: Inhibition of recombinant human His-tagged NTRK2 expressed in baculovirus expression system at 5 uM by lantha screen kinase binding assay relative to control; method in brief: as §1
[8] = molecular target: Casein kinase I isoform epsilon (Homo sapiens) (UniProt P49674); assay: Inhibition of full length recombinant human His-tagged CSNK1E expressed in baculovirus expression system at 5 uM by lantha screen kinase binding assay relative to control
[9] = molecular target: Casein kinase I isoform gamma-2 (Homo sapiens) (UniProt P78368); assay: Inhibition of full length recombinant human His-tagged CSNK1G2 expressed in baculovirus expression system at 5 uM by lantha screen kinase binding assay relative to control; method in brief: as §1
[10] = molecular target: Dual specificity protein kinase CLK2 (Homo sapiens) (UniProt P49760); assay: Inhibition of recombinant human GST-tagged CLK2 expressed in baculovirus expression system at 5 uM by lantha screen kinase binding assay relative to control; method in brief: as §1
[11] = molecular target: Dual specificity tyrosine-phosphorylation-regulated kinase 4 (Homo sapiens) (UniProt Q9NR20); assay: Inhibition of full length recombinant human GST-tagged DYRK4 expressed in baculovirus expression system at 5 uM by lantha screen kinase binding assay relative to control
[12] = molecular target: Glycogen synthase kinase-3 beta (Homo sapiens) (UniProt P49841); assay: Inhibition of full length recombinant human His-tagged GSK3beta expressed in baculovirus expression system at 5 uM by lantha screen kinase binding assay relative to control; method in brief: as §1
[13] = molecular target: Mitogen-activated protein kinase 8 (Homo sapiens) (UniProt P45983); assay: Inhibition of full length recombinant human His-tagged MAPK8 expressed in baculovirus expression system at 5 uM by lantha screen kinase binding assay relative to control; method in brief: as §1
[14] = molecular target: Serine/threonine-protein kinase pim-2 (Homo sapiens) (UniProt Q9P1W9); assay: Inhibition of full length recombinant human GST-tagged PIM2 expressed in baculovirus expression system at 5 uM by lantha screen kinase binding assay relative to control
HEK293 = assay: Cytotoxicity against HEK293 cells up to 20 uM; type: cell-based; conditions: human
[15] = molecular target: Calcium/calmodulin-dependent protein kinase type II subunit alpha (Homo sapiens) (UniProt Q9UQM7); assay: Inhibition of full length recombinant human His-tagged CAMK2A expressed in baculovirus expression system at 1 uM by lantha screen kinase binding assay relative to control
[16] = molecular target: T1, Myosin light chain kinase 2, skeletal/cardiac muscle; assay: Inhibition of full length recombinant human N-terminal GST-tagged MLCK expressed in baculovirus expression system at 1 uM by lantha screen kinase binding assay relative to control; method in brief: as §1
[17] = molecular target: T1, Myosin light chain kinase 2, skeletal/cardiac muscle; assay: Inhibition of full length recombinant human N-terminal GST-tagged MLCK expressed in baculovirus expression system by lantha screen kinase binding assay; method in brief: as §1
[18] = molecular target: Myosin light chain kinase, smooth muscle (Homo sapiens) (UniProt Q15746); assay: Inhibition of recombinant human GST-tagged MYLK expressed in baculovirus expression system at 1 uM by lantha screen kinase binding assay relative to control; method in brief: as §1
[19] = molecular target: T1, Myosin light chain kinase 2, skeletal/cardiac muscle; assay: Inhibition of full length recombinant human N-terminal GST-tagged skeletal MYLK2 expressed in baculovirus expression system at 1 uM by lantha screen kinase binding assay relative to control; method in brief: as §1
[20] = molecular target: MAP kinase-interacting serine/threonine-protein kinase 2 (Homo sapiens) (UniProt Q9HBH9); assay: Inhibition of full length recombinant human N-terminal GST-tagged MKNK2 expressed in insect cells at 1 uM by lantha screen kinase binding assay relative to control; method in brief: as §1
[21] = molecular target: MAP kinase-interacting serine/threonine-protein kinase 1 (Homo sapiens) (UniProt Q9BUB5); assay: Inhibition of full length recombinant human N-terminal GST-tagged MKNK1 expressed in insect cells at 1 uM by lantha screen kinase binding assay relative to control; method in brief: as §1
[22] = molecular target: Activin receptor type-1 (Homo sapiens) (UniProt Q04771); assay: Inhibition of recombinant human GST-tagged ACVR1 expressed in baculovirus expression system at 1 uM by lantha screen kinase binding assay relative to control; method in brief: as §1
[23] = molecular target: Serine/threonine-protein kinase 26 (Homo sapiens) (UniProt Q9P289); assay: Inhibition of full length recombinant human GST-tagged MST4 expressed in baculovirus expression system at 1 uM by lantha screen kinase binding assay relative to control
[24] = molecular target: Tyrosine-protein kinase ABL1 (Homo sapiens) (UniProt P00519); assay: Inhibition of recombinant human His-tagged ABL1 expressed in baculovirus expression system at 1 uM by lantha screen kinase binding assay relative to control; method in brief: as §1
[25] = molecular target: BDNF/NT-3 growth factors receptor (Homo sapiens) (UniProt Q16620); assay: Inhibition of recombinant human His-tagged NTRK2 expressed in baculovirus expression system at 1 uM by lantha screen kinase binding assay relative to control; method in brief: as §1
[26] = molecular target: Casein kinase I isoform delta (Homo sapiens) (UniProt P48730); assay: Inhibition of full length recombinant human GST-tagged CSNK1D expressed in baculovirus expression system at 1 uM by lantha screen kinase binding assay relative to control
[27] = molecular target: Serine/threonine-protein kinase 17A (Homo sapiens) (UniProt Q9UEE5); assay: Inhibition of STK17A (unknown origin) at 1 uM relative to control
[28] = molecular target: Serine/threonine-protein kinase pim-1 (Homo sapiens, UniProt P11309); assay: Inhibition of PIM1 (unknown origin) at 1 uM relative to control
Method in brief: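 Single-point screen at 1 μM compound. Percent inhibition is the mean of two separate measurements, each run in duplicate.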

[29] = molecular target: Cyclin-dependent kinase 5/CDK5 activator 1 (Homo sapiens) (UniProt Q00535+Q15078); assay: Inhibition of full length recombinant human GST-tagged, His-tagged CDK5/p25 expressed in baculovirus expression system at 1 uM by lantha screen kinase binding assay
[30] = molecular target: Mitogen-activated protein kinase 14 (Homo sapiens) (UniProt Q16539); assay: Inhibition of full length recombinant human GST-tagged MAPK14 expressed in Escherichia coli at 1 uM by lantha screen kinase binding assay relative to control
[31] = molecular target: Dual specificity protein kinase CLK4 (Homo sapiens, UniProt Q9HAZ1); conditions: 1 uM

T1 sequence (Q9H1R3 whole entry): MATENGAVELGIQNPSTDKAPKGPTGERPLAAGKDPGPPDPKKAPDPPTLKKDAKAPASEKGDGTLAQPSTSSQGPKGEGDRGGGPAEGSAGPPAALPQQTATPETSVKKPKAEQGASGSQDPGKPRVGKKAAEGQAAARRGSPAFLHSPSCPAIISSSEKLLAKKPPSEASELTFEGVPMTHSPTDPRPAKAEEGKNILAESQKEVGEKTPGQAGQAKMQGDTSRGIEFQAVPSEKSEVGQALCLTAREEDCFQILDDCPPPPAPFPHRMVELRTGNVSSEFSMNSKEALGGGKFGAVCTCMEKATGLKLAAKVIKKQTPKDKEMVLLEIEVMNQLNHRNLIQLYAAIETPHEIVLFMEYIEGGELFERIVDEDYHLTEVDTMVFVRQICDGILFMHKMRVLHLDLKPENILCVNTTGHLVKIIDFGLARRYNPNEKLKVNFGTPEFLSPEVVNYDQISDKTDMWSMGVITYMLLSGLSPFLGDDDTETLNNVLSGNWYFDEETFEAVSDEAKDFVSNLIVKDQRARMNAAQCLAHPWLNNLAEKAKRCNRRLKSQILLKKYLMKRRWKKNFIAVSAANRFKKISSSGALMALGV
BDNF/NT-3 growth factors receptor (Homo sapiens), sequence (Q16620 32-822 limits assumed): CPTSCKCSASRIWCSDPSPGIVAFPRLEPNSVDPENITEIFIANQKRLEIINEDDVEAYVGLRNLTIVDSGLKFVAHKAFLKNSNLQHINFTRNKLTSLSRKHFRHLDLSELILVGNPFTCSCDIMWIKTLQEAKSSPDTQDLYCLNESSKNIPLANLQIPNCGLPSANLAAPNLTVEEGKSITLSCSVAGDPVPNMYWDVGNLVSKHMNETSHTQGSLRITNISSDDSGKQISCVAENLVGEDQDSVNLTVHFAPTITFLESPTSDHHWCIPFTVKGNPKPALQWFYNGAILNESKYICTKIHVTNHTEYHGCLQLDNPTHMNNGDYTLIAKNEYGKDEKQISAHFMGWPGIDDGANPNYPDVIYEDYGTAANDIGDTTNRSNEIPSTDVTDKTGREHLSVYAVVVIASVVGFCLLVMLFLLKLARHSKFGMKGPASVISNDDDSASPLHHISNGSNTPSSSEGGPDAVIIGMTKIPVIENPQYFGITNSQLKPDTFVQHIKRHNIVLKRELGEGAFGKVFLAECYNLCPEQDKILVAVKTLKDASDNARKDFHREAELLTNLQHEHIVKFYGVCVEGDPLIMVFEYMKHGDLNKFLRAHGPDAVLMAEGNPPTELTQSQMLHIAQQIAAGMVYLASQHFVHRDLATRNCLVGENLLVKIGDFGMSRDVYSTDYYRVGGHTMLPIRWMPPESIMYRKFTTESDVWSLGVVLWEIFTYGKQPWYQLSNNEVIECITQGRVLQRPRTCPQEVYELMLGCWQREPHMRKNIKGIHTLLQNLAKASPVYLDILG
Serine/threonine-protein kinase 26 (Homo sapiens), sequence (Q9P289 2-416 limits assumed): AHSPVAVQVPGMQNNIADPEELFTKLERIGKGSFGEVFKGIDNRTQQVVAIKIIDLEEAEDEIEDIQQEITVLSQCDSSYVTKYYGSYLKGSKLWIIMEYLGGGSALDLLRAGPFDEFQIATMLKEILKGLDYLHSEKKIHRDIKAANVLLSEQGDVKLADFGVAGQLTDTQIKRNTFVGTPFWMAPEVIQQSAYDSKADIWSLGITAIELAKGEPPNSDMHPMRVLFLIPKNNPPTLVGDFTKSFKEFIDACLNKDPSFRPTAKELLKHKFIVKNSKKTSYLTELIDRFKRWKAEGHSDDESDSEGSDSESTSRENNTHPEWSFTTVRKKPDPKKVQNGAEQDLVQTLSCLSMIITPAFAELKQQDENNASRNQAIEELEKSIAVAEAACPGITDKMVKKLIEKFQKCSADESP
Serine/threonine-protein kinase 17A (Homo sapiens), sequence (Q9UEE5 whole entry): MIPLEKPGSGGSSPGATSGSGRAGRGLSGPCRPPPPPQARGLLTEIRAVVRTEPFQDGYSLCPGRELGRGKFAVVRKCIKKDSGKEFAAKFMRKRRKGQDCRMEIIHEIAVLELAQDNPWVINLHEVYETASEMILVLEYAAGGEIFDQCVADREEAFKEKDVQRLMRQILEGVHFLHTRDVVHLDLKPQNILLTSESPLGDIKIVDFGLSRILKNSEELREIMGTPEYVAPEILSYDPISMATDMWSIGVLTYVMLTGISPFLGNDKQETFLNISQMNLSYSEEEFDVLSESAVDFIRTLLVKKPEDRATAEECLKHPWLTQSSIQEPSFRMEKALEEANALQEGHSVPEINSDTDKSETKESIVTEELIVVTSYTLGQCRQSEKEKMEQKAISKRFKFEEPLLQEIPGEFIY
Cyclin-dependent kinase 5/CDK5 activator 1 (Homo sapiens), sequence (Q00535 whole entry): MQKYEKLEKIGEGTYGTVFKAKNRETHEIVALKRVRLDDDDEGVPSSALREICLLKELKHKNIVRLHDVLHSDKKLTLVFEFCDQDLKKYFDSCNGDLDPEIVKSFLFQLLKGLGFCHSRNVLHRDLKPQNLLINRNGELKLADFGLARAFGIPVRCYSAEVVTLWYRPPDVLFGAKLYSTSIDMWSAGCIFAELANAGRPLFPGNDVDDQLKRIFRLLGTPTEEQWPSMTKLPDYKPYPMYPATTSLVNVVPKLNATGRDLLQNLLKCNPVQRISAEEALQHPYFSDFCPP
Cyclin-dependent kinase 5/CDK5 activator 1 (Homo sapiens), sequence (Q15078 99-307 partner limits assumed): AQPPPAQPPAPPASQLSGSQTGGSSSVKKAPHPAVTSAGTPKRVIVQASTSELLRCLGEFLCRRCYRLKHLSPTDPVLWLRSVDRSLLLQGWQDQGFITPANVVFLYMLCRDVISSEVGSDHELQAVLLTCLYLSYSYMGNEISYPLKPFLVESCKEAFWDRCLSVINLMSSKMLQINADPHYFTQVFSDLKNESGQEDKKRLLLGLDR
MAP kinase-interacting serine/threonine-protein kinase 2 (Homo sapiens), sequence (Q9HBH9 whole entry, looked up): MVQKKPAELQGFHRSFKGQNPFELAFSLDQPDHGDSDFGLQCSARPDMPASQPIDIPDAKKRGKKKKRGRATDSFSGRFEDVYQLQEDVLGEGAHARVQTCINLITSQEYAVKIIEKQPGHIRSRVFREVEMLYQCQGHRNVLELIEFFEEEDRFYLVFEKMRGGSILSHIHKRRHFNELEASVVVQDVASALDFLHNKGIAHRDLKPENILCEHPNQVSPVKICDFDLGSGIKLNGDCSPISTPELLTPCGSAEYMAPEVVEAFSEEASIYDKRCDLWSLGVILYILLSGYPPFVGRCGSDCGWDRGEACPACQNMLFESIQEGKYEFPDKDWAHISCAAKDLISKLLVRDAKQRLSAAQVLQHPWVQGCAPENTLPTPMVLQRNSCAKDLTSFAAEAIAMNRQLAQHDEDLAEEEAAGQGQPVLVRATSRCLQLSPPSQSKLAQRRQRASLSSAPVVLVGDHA
Calcium/calmodulin-dependent protein kinase type II subunit alpha (Homo sapiens), sequence (Q9UQM7 whole entry): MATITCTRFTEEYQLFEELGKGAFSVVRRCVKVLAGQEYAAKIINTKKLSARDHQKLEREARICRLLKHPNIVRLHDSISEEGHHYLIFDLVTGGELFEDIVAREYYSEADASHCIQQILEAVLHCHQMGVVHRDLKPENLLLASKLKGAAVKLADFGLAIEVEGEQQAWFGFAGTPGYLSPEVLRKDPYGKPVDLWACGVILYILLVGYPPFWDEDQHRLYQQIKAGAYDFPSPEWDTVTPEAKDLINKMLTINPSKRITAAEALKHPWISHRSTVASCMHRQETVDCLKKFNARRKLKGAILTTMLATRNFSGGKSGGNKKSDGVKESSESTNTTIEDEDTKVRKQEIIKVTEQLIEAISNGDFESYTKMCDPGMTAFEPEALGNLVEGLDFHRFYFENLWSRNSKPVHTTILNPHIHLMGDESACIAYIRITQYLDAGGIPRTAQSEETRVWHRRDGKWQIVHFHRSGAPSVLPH
Dual specificity tyrosine-phosphorylation-regulated kinase 4 (Homo sapiens), sequence (Q9NR20 whole entry): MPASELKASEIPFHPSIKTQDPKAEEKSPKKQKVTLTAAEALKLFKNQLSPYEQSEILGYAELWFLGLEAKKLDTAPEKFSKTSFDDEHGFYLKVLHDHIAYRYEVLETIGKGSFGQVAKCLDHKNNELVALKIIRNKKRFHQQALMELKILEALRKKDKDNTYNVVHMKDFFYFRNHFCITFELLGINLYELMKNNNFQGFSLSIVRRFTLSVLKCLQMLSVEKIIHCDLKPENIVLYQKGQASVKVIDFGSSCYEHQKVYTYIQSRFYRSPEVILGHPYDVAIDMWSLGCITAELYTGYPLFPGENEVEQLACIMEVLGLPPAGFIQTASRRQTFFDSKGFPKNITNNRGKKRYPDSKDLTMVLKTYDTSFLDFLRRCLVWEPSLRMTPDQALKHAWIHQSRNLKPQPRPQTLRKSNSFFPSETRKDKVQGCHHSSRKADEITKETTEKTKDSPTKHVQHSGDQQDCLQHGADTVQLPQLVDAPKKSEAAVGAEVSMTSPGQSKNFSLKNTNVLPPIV
Dual specificity protein kinase CLK2 (Homo sapiens), sequence (P49760 whole entry, looked up): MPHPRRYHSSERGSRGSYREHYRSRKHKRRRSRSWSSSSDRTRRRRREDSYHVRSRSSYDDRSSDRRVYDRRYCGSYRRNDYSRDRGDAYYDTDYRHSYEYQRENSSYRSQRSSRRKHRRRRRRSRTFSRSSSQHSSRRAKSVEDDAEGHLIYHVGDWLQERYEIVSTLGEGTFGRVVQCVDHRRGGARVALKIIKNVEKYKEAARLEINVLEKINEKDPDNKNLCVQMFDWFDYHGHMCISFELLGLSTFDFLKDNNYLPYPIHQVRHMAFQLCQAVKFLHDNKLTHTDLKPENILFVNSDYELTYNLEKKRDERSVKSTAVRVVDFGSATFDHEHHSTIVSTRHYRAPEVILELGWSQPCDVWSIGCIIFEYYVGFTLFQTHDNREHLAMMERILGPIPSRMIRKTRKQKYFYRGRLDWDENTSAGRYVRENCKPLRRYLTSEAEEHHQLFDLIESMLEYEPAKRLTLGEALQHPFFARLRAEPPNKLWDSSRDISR

inhibition [1]: 28%
Compound: CC1C/C(=C\c2ccc3c(c2)CCO3)C(=O)O1 (configuration not stated)

inhibition [2]: 12%
inhibition [3]: inactive
inhibition [4]: inactive
inhibition [5]: inactive
inhibition [6]: inactive
inhibition [7]: inactive
inhibition [8]: inactive
inhibition [9]: inactive
inhibition [10]: 65%
inhibition [11]: inactive
inhibition [12]: 8%
inhibition [13]: 14%
inhibition [14]: inactive
Compound: O=C1NC(=S)S/C1=C\c1ccc2ncsc2c1

Compound: O=C1OCC/C1=C\c1ccc2ncsc2c1
Activity (HEK293): Non-toxic

inhibition [15]: 7%
inhibition [16]: 89%
IC50 [17]: 157 nM
inhibition [18]: 48%
inhibition [19]: 35%
inhibition [20]: 34%
inhibition [21]: 44%
inhibition [22]: 37%
inhibition [23]: inactive
inhibition [24]: 14%
inhibition [25]: 3%
inhibition [26]: 11%
inhibition [27]: 97%
inhibition [28]: 89%
inhibition [29]: inactive
inhibition [30]: 6%
inhibition [31]: 97%
Compound: O=C1NC(=S)S/C1=C\c1ccc2ncccc2c1
